Laboratory results reported in ChEMBL document CHEMBL2146385, “Synthesis and antiviral evaluation of bis(POM) prodrugs of (E)-[4'-phosphono-but-2'-en-1'-yl]purine nucleosides” (Eur J Med Chem, 2012).
Active and inactive are the calls of the source. The rule behind the calls is not given here.

What was measured:
[1] = tested on: Punta Toro virus; test: Antiviral activity against Punta Toro virus infected in african green monkey Vero assessed as inhibition of virus-induced cytopathicity after 3 days; format: functional, organism-based
Method in brief: (§1)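 Confluent cell monolayers infected with 100 CCID50 of virus in the presence of test compound at 100, 20,... μM. Cytopathicity was scored once it was complete in untreated infected controls.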

[2] = tested on: Human alphaherpesvirus 1; test: Antiviral activity against acyclovir-resistant thymidine kinase deficient HSV1 KOS infected in HEL assessed as inhibition of virus-induced cytopathicity after 3 days; format: functional, organism-based; settings: Human alphaherpesvirus 1, KOS, 72 h
[3] = tested on: Human respirovirus 3; test: Antiviral activity against Parainfluenza-3 virus infected in african green monkey Vero assessed as inhibition of virus-induced cytopathicity after 3 days; format: functional, organism-based; method in brief: as §1
[4] = tested on: Human alphaherpesvirus 2; test: Antiviral activity against HSV2 G infected in HEL assessed as inhibition of virus-induced cytopathicity after 3 days; format: functional, organism-based; settings: Human alphaherpesvirus 2, strain G, 72 h; method in brief: as §1
[5] = tested on: HeLa; test: Cytotoxicity against human HeLa cells; format: cell-based
[6] = tested on: Respiratory syncytial virus; test: Antiviral activity against Respiratory syncytial virus infected in human HeLa assessed as inhibition of virus-induced cytopathicity after 3 days; format: functional, organism-based; method in brief: as §1
[7] = tested on: L1210; test: Cytotoxicity against mouse L1210 cells; format: cell-based
[8] = tested on: Human immunodeficiency virus 2; test: Antiviral activity against HIV2 ROD infected in human CEM cells assessed as inhibition of virus-induced giant cell formation after 4 days; format: functional, organism-based; settings: Human immunodeficiency virus 2, ISOLATE ROD, CCRF-CEM, 96 h
Method in brief: (§2)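 Human CEM cells (~3×10^5 cells/cm3) were infected with 100 CCID50 of HIV-1(IIIB) or HIV-2(ROD) per ml and seeded into wells containing compound dilutions. After 4 days at 37 °C, giant cell formation was examined microscopically.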

[9] = Cytotoxicity against HEL assessed as minimum compound concentration causes microscopically detectable alteration of cell morphology after 3 days; format: cell-based; settings: human, HEL cells
[10] = Selectivity index, ratio of CC50 for human CEM cells to EC50 for HIV2 ROD; format: toxicity, cell-based, CCRF-CEM; settings: read-out: Ratio CC50/EC50
[11] = tested on: Human alphaherpesvirus 1; test: Antiviral activity against HSV1 KOS infected in HEL assessed as inhibition of virus-induced cytopathicity after 3 days; format: functional, organism-based; settings: Human alphaherpesvirus 1, KOS, 72 h
[12] = tested on: Mammalian orthoreovirus 1; test: Antiviral activity against Reovirus-1 infected in african green monkey Vero assessed as inhibition of virus-induced cytopathicity after 3 days; format: functional, organism-based; method in brief: as §1
[13] = tested on: Human alphaherpesvirus 3; test: Antiviral activity against VZV OKA expressing thymidine kinase infected in HEL cells assessed as inhibition of virus-induced cytopathogenicity after 3 days; format: functional, cell-based; settings: Human alphaherpesvirus 3, strain Oka vaccine, 72 h
[14] = tested on: Influenza B virus; test: Antiviral activity against Influenza B virus infected in MDCK assessed as inhibition of virus-induced cytopathicity after 3 days; format: functional, organism-based
[15] = tested on: Human alphaherpesvirus 3; test: Antiviral activity against thymidine kinase-deficient VZV 07/1 infected in human HEL cells assessed as reduction of virus-induced cytopathogenicity after 3 days; format: functional, organism-based; settings: Human alphaherpesvirus 3, 07/1, HEL, 72 h
[16] = tested on: Vesicular stomatitis virus; test: Antiviral activity against Vesicular stomatitis virus infected in MDCK assessed as inhibition of virus-induced cytopathicity after 3 days; format: functional, organism-based
[17] = tested on: Sindbis virus; test: Antiviral activity against Sindbis virus infected in african green monkey Vero assessed as inhibition of virus-induced cytopathicity after 3 days; format: functional, organism-based; method in brief: as §1
[18] = tested on: Coxsackievirus B4; test: Antiviral activity against Coxsackievirus B4 infected in human HeLa assessed as inhibition of virus-induced cytopathicity after 3 days; format: functional, organism-based; method in brief: as §1
[19] = tested on: Vesicular stomatitis virus; test: Antiviral activity against Vesicular stomatitis virus infected in human HeLa assessed as inhibition of virus-induced cytopathicity after 3 days; format: functional, organism-based
[20] = tested on: Influenza A virus; test: Antiviral activity against Influenza A virus H3N2 infected in MDCK assessed as inhibition of virus-induced cytopathicity after 3 days; format: functional, organism-based
[21] = tested on: Human immunodeficiency virus 1; test: Antiviral activity against HIV1 3B infected in human CEM cells assessed as inhibition of virus-induced giant cell formation after 4 days; format: functional, organism-based; settings: Human immunodeficiency virus 1, 3B, CCRF-CEM, 96 h; method in brief: as §2
[22] = tested on: Vaccinia virus; test: Antiviral activity against Vaccinia virus infected in HEL assessed as inhibition of virus-induced cytopathicity after 3 days; format: functional, organism-based; settings: Orthopoxvirus vaccinia, 72 h
[23] = tested on: Influenza A virus; test: Antiviral activity against Influenza A virus H1N1 infected in MDCK assessed as inhibition of virus-induced cytopathicity after 3 days; format: functional, organism-based
[24] = tested on: CCRF-CEM; test: Cytotoxicity against human CEM cells; format: cell-based
[25] = Cytotoxicity against HEL after 3 days; format: cell-based; settings: human, HEL cells
Method in brief: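 HEL cells were seeded at 5×10^3 cells/well and allowed to grow for 24 h, then given medium with varying compound concentrations. After 3 days at 37 °C, cells were counted with a Coulter counter.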

Structure (SMILES) | Activity [1] | EC50 [2] | Activity [3] | EC50 [4] | IC50 [5] | Activity [6] | IC50 [7] | EC50 [8] | MCC at 72 h [9] | selectivity ratio [10] | EC50 [11] | Activity [12] | EC50 [13] | Activity [14] | EC50 [15] | Activity [16] | Activity [17] | Activity [18] | Activity [19] | Activity [20] | other results
COc1nc(N)nc2c1ncn2C/C=C/CP(=O)(OCOC(=O)C(C)(C)C)OCOC(=O)C(C)(C)C | inactive | 7.5 µM | inactive | 6.5 µM | 37 µM | inactive | 37 µM | 0.28 µM | > 100 µM | 28.5 | 6 µM | inactive | 0.1 µM | inactive | 0.5 µM | inactive | inactive | inactive | inactive | inactive | EC50 [21]: > 0.4 µM; EC50 [22]: 16 µM; Activity [23]: inactive; IC50 [24]: 8 µM; CC50 at 72 h [25]: 1.6 µM
CC(C)(C)C(=O)OCOP(=O)(C/C=C/Cn1cnc2c(N)nc(N)nc21)OCOC(=O)C(C)(C)C | inactive | 20 µM | inactive | 20 µM | 128 µM | inactive | 128 µM | 6.3 µM | > 100 µM | 7.3 | 20 µM | inactive | 6.8 µM | inactive | 12 µM | inactive | inactive | inactive | inactive | inactive | EC50 [21]: 6.6 µM; EC50 [22]: > 20 µM; Activity [23]: inactive; IC50 [24]: 46 µM; CC50 at 72 h [25]: 36 µM
